Test results taken from publication PMC6560181 (Cell chemical biology, 2018).

How the values were obtained:
[1] = tested on: mcr isolates of K. pneumoniae and Escherichia coli; assay: MIC against mcr isolates; assay type: cell-based; conditions: mcr isolates (Table S4)
[2] = tested on: polymyxin-resistant P. aeruginosa strain FADDI-PA070; assay: Static time-kill study; assay type: cell-based; conditions: for log10 CFU/mL kill: 32 μg/mL, 1–4 h polymyxin B, 0.5–6 h octapeptin C4; for antimicrobial effect in time-kill: 1 or 4 μg/mL
[3] = tested on: polymyxin-susceptible strains of P. aeruginosa and K. pneumoniae; assay: MIC by broth microdilution, polymyxin-susceptible strains; assay type: cell-based
human red blood cells = assay: Haemolysis of human red blood cells; assay type: cell-based; conditions: concentrations up to 100 μg/mL
E. coli ATCC 25922 cells [4] = assay: Inner membrane permeabilisation, SYTOX Green flow cytometry; assay type: cell-based; conditions: 1 h at 37°C
[5] = Mouse nephrotoxicity model, kidney histopathology; assay type: in vivo, mice; conditions: 12 mg/kg sc every 2 h, accumulated dose 72 mg/kg
E. coli ATCC 25922 cells [6] = assay: Membrane depolarisation diSC3-5 assay; assay type: cell-based; conditions: 30 min incubation
[7] = tested on: polymyxin-resistant clinical isolates of P. aeruginosa, A. baumannii and K. pneumoniae; assay: MIC by broth microdilution, polymyxin-resistant clinical isolates; assay type: cell-based
[8] = Carboxyfluorescein leakage from lipid vesicles; conditions: vesicles containing lipid A
In short: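 CF-loaded vesicles (50 mM CF; final lipid 5 µM) were made of POPC, POPC/POPG 4:1 or POPC/lipid A 4:1 in 10 mM HEPES pH 7.4 with 150 mM NaCl. Vesicles were exposed for 20 min to lipopeptide at 128–0.06 µg/mL. Leakage was read as CF de-quenching (ex 485 nm, em 520 nm).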

[9] = design: species or system mice; conditions: mouse, in vivo, iv, 10 mg/kg
[10] = assay type: in vitro ADME; conditions: rat
[11] = Acute toxicity after subcutaneous dose in mice; assay type: in vivo; conditions: subcutaneous dose of 40 mg/kg
[12] = tested on: P. aeruginosa FADDI-PA070; assay: MIC against P. aeruginosa FADDI-PA070; assay type: cell-based

Substance | MIC [1] | log10 CFU/mL kill [2] | antimicrobial effect in time-kill [2] | MIC [3] | haemolysis (human red blood cells) | membrane disruption (SYTOX Green uptake) (E. coli ATCC 25922 cells [4]) | kidney histopathology lesions [5] | membrane depolarisation (E. coli ATCC 25922 cells [6]) | MIC [7] | leakage from lipid vesicles [8] | half-life [9] | total clearance [9] | final log10 CFU/mL reduction ([2]; 24 h, after regrowth) | plasma protein binding [10] | acute toxic effects [11] | MIC [12]
colistin | 4 to 16 µg/mL | poor killing activity | no antimicrobial effect | 0.25 to 1 µg/mL | no detectable haemolysis | disrupted both the outer and inner membranes | severe Grade 1–2 lesions | induced membrane depolarisation | 4 to 128 µg/mL | destabilised the membrane | – | – | – | – | – | –
polymyxin B | 4 to 16 µg/mL | six | no antimicrobial effect | 0.25 to 1 µg/mL | – | disrupted both the outer and inner membranes | – | induced membrane depolarisation | 4 to 128 µg/mL | destabilised the membrane | 3.6 h | 7.3 mL/min/kg | three | 83% | acute toxic effects | ≥ 128 µg/mL
